This passage reports IC50 results from ChEMBL document CHEMBL2429837, “Identification of cryptotanshinone as an inhibitor of oncogenic protein tyrosine phosphatase SHP2 (PTPN11)” (J Med Chem, 2013).

For orientation: IC50 means the concentration at which inhibition is half-maximal.

Experiment [1] addresses Tyrosine-protein phosphatase non-receptor type 6 (Homo sapiens, UniProt P29350). Description: Inhibition of GST-tagged SHP1 PTP domain (unknown origin) using phospho-EGFR Asp-Ala-Asp-Glu-Tyr[PO3H2]-Leu-Ile-Pro-Gln-Gln-Gly as substrate preincubated for 30 mins before substrate addition measured after 30 mins by phosphatase activity assay. In short, it runs like this: (§1)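 In-house SHP1 or purchased GST-CD45 cytoplasmic domain, GST-LAR, GST-TC-PTP preincubated with compound (6 concentrations) in 25 mM Tris-HCl pH 7.4, 50 mM NaCl, 5 mM DTT, 2.5 mM EDTA, room temperature 30 min. Phospho-EGFR pTyr1018 peptide added to 0.2 mM final, 30°C 30 min; released phosphate by Malachite Green, OD620. Three independent experiments.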

For experiment [2], the target named is T1, Tyrosine-protein phosphatase non-receptor type 11 (Homo sapiens, UniProt Q06124).
T1 sequence (Q06124 whole entry): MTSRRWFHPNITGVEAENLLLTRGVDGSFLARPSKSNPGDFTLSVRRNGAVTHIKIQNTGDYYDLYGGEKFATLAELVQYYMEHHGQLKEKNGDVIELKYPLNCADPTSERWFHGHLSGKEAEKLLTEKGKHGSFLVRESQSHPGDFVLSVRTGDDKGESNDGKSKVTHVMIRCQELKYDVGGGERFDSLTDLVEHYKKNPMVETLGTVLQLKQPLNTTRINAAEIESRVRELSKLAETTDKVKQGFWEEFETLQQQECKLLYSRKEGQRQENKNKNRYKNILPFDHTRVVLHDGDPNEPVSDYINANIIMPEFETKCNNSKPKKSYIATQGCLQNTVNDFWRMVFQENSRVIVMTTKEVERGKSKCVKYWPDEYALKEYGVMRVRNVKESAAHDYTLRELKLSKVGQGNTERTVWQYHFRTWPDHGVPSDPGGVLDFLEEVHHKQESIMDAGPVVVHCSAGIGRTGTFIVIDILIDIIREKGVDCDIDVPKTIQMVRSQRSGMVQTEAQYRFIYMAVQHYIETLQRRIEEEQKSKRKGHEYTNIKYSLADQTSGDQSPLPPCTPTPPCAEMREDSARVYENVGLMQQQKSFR
As to the kind of experiment: Inhibition of GST-tagged SHP2 PTP domain (unknown origin) using phospho-EGFR Asp-Ala-Asp-Glu-Tyr[PO3H2]-Leu-Ile-Pro-Gln-Gln-Gly as substrate preincubated for 30 mins before substrate addition measured after 30 mins by phosphatase activity assay. In short, it runs like this:
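GST-SHP2 PTP domain fusion, purified in-house, 0.5 µg per reaction. Buffer 25 mM Tris-HCl pH 7.4, 50 mM NaCl, 5 mM DTT, 2.5 mM EDTA. Inhibitor pre-incubation at room temperature; substrate 0.2 mM final; reaction at 30°C. Free phosphate by Malachite Green, OD620 read after 10 min. IC50 from 6 (or 5) concentrations, three independent experiments.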

In experiment [3] the target is T2, Tyrosine-protein phosphatase non-receptor type 2 (Homo sapiens, UniProt P17706).
T2 sequence (P17706 whole entry): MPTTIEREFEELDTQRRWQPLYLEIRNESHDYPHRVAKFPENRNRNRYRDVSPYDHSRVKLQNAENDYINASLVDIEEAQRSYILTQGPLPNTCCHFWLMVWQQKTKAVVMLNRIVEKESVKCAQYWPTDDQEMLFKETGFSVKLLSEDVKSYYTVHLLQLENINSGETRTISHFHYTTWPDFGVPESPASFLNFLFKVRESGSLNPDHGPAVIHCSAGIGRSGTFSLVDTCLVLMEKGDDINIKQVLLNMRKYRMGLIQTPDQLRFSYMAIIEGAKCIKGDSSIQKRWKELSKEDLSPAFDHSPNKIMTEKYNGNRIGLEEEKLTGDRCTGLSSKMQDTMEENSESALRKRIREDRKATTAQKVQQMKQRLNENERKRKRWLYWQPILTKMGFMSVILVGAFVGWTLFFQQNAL
As to the kind of experiment: Inhibition of GST-tagged TC-PTP (unknown origin) using phospho-EGFR Asp-Ala-Asp-Glu-Tyr[PO3H2]-Leu-Ile-Pro-Gln-Gln-Gly as substrate preincubated for 30 mins before substrate addition measured after 30 mins by phosphatase activity assay. The method in brief: as §1

The target in experiment [4] is T3, Tyrosine-protein phosphatase non-receptor type 9 (Homo sapiens, UniProt P43378).
T3 sequence (P43378 whole entry): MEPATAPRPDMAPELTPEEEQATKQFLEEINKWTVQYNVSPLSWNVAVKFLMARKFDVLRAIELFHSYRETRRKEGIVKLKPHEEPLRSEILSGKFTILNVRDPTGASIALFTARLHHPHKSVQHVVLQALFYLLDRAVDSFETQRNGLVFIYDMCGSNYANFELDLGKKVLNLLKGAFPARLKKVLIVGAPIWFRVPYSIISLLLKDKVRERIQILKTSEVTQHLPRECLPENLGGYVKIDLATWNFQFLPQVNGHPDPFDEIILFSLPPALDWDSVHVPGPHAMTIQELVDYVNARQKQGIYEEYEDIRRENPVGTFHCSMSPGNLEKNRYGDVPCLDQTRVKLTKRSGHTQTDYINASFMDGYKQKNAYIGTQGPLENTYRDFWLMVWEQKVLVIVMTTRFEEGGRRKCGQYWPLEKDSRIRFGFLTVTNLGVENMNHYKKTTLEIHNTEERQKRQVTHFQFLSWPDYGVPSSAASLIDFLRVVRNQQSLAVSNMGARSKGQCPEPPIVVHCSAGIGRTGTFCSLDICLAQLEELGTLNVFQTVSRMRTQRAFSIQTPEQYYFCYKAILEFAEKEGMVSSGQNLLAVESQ
As to the kind of experiment: Inhibition of GST-tagged MEG2 (unknown origin) using phospho-EGFR Asp-Ala-Asp-Glu-Tyr[PO3H2]-Leu-Ile-Pro-Gln-Gln-Gly as substrate preincubated for 30 mins before substrate addition measured after 30 mins by phosphatase activity assay. The method in brief:
(§2)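 GST-fusion phosphatase, purified in-house or commercial (MEG2 purchased). Enzyme and compound preincubated 30 min at room temperature in 25 mM Tris-HCl pH 7.4, 50 mM NaCl, 5 mM DTT, 2.5 mM EDTA. EGFR pTyr1018 peptide then added to 0.2 mM final and incubated 30 min at 30°C. Released phosphate read with Malachite Green at OD620 after 10 min. IC50 from 6 concentrations, three independent experiments.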

Experiment [5] addresses Receptor-type tyrosine-protein phosphatase F (Homo sapiens, UniProt P10586). As to the kind of experiment: Inhibition of GST-tagged LAR (unknown origin) using phospho-EGFR Asp-Ala-Asp-Glu-Tyr[PO3H2]-Leu-Ile-Pro-Gln-Gln-Gly as substrate preincubated for 30 mins before substrate addition measured after 30 mins by phosphatase activity assay. The method in brief:
as §1

Experiment [6] deals with T4, Receptor-type tyrosine-protein phosphatase C (Homo sapiens, UniProt P08575).
T4 sequence (P08575 whole entry): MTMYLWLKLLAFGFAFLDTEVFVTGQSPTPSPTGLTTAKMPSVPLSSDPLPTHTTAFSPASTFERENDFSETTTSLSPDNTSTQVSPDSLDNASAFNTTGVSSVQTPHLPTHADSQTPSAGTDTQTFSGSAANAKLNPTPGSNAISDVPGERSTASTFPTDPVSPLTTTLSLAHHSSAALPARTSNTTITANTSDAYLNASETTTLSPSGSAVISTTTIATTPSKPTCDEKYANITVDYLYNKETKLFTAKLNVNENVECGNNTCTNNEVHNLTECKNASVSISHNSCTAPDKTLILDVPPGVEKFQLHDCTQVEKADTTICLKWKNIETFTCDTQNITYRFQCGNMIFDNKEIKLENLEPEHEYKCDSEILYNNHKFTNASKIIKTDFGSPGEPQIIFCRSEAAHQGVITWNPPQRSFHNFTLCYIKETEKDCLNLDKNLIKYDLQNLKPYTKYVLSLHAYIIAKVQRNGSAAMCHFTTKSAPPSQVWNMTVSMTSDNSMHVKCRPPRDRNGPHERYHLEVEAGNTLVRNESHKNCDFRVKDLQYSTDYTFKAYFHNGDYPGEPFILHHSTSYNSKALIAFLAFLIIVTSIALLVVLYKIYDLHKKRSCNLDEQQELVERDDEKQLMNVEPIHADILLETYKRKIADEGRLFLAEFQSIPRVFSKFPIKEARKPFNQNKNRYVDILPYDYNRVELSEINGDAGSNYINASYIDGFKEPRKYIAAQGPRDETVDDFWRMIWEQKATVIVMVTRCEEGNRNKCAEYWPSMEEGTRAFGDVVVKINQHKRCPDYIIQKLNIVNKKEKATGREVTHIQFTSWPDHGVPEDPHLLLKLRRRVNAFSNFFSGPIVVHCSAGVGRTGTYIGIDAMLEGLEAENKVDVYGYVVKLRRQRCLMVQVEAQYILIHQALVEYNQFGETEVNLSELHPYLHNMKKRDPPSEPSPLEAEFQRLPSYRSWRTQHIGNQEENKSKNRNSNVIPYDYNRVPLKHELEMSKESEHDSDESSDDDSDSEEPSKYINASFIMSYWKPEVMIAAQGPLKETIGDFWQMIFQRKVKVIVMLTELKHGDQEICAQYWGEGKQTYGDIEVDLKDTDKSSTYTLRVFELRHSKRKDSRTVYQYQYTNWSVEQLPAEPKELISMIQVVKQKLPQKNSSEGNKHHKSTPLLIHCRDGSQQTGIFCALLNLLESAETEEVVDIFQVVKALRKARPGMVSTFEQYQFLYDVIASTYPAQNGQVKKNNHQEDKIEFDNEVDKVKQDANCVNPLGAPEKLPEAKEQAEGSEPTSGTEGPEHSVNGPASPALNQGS
Description: Inhibition of GST-tagged CD45 (unknown origin) using phospho-EGFR Asp-Ala-Asp-Glu-Tyr[PO3H2]-Leu-Ile-Pro-Gln-Gln-Gly as substrate preincubated for 30 mins before substrate addition measured after 30 mins by phosphatase activity assay. The method in brief:
as §1

The target of experiment [7] is T5, Tyrosine-protein phosphatase non-receptor type 1 (Homo sapiens, UniProt P18031).
T5 sequence (P18031 whole entry): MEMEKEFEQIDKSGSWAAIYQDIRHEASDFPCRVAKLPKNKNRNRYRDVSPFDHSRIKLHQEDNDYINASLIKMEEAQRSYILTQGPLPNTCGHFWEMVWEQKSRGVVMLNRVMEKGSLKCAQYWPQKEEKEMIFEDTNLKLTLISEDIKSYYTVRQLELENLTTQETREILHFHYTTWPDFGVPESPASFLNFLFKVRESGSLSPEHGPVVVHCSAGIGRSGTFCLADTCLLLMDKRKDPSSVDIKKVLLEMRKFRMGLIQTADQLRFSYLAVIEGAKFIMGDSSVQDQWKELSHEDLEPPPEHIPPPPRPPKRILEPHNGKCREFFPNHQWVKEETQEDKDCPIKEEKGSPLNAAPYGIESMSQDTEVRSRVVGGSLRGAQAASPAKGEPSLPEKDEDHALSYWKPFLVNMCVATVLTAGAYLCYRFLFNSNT
As to the kind of experiment: Inhibition of GST-tagged PTP1B (unknown origin) using phospho-EGFR Asp-Ala-Asp-Glu-Tyr[PO3H2]-Leu-Ile-Pro-Gln-Gln-Gly as substrate preincubated for 30 mins before substrate addition measured after 30 mins by phosphatase activity assay. In short, it runs like this: as §2

In experiment [8] the target is Tyrosine-protein phosphatase non-receptor type 11 (Homo sapiens, UniProt Q06124, E76K). As to the kind of experiment: Inhibition of GST-tagged full-length SHP2 E76K mutant (unknown origin) using phospho-EGFR Asp-Ala-Asp-Glu-Tyr[PO3H2]-Leu-Ile-Pro-Gln-Gln-Gly as substrate preincubated for 30 mins before substrate addition measured after 30 mins by phosphatase activity assay.
Sequence of Tyrosine-protein phosphatase non-receptor type 11 (Homo sapiens, UniProt Q06124, E76K) (Q06124 as listed by the source E76K): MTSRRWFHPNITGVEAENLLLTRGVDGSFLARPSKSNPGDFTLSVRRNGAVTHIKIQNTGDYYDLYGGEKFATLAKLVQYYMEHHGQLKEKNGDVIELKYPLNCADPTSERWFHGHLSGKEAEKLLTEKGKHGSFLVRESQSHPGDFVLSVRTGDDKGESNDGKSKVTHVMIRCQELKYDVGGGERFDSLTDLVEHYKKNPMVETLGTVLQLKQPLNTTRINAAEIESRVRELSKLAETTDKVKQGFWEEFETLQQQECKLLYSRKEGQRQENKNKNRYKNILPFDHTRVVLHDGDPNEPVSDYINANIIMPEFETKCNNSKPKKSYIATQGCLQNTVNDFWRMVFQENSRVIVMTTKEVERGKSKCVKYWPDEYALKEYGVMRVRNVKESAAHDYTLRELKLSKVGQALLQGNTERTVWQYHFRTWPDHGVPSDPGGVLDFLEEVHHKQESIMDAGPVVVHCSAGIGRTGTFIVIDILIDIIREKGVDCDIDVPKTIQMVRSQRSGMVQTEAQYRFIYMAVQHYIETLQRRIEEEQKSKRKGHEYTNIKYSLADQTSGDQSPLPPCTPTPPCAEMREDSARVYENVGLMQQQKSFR

A short description of experiment [9]: Growth inhibition of IL3-stimulated mouse BA/F3 cells after 48 hrs by CellTiter 96 assay. The format is functional, cell-based. As to conditions: BaF3, 48 h. In short, it runs like this: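 Ba/F3 cells seeded 5 × 10^3 per well in RPMI-1640 with 10% FBS and mouse IL-3 (1.0 ng/mL), grown overnight, then exposed to compound or matching DMSO for 48 h. Viable cells counted by tetrazolium-based one-solution proliferation reagent. Triplicates per experiment, three experiments; mean±S.E.M.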

In experiment [10] the target is T1, Tyrosine-protein phosphatase non-receptor type 11. Description: Inhibition of wild type GST-tagged full-length SHP2 (unknown origin) using phospho-EGFR Asp-Ala-Asp-Glu-Tyr[PO3H2]-Leu-Ile-Pro-Gln-Gln-Gly as substrate preincubated for 30 mins before substrate addition measured after 30 mins by phosphatase activity assay. The method in brief:
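Wild-type full-length SHP2 was purified recombinant and run like the in-house GST-SHP2 assay. It was preincubated with compound 30 min at room temperature in Tris-HCl pH 7.4 buffer with NaCl, DTT and EDTA. Phospho-EGFR peptide was then added to 0.2 mM and incubated 30 min at 30°C, with Malachite Green read-out at OD620. Triplicates from one of three repeat experiments.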

Structures are written as SMILES.

Sequence of Tyrosine-protein phosphatase non-receptor type 6 (P29350 whole entry, the tested form may be a part): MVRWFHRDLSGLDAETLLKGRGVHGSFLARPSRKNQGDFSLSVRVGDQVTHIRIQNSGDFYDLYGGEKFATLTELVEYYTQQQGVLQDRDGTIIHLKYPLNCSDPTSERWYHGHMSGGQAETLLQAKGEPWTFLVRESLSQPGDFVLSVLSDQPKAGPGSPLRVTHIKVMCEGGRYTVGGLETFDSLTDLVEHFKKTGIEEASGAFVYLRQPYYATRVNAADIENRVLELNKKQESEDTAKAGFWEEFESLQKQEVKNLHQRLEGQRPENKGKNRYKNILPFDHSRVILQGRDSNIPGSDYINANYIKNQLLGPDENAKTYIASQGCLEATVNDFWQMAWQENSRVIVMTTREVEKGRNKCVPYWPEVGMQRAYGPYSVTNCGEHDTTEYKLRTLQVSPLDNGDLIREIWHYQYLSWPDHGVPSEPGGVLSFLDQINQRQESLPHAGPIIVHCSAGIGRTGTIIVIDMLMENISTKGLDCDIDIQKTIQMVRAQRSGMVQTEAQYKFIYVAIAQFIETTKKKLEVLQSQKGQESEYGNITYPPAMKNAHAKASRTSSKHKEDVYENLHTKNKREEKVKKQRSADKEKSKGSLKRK
Sequence of Receptor-type tyrosine-protein phosphatase F (P10586 whole entry): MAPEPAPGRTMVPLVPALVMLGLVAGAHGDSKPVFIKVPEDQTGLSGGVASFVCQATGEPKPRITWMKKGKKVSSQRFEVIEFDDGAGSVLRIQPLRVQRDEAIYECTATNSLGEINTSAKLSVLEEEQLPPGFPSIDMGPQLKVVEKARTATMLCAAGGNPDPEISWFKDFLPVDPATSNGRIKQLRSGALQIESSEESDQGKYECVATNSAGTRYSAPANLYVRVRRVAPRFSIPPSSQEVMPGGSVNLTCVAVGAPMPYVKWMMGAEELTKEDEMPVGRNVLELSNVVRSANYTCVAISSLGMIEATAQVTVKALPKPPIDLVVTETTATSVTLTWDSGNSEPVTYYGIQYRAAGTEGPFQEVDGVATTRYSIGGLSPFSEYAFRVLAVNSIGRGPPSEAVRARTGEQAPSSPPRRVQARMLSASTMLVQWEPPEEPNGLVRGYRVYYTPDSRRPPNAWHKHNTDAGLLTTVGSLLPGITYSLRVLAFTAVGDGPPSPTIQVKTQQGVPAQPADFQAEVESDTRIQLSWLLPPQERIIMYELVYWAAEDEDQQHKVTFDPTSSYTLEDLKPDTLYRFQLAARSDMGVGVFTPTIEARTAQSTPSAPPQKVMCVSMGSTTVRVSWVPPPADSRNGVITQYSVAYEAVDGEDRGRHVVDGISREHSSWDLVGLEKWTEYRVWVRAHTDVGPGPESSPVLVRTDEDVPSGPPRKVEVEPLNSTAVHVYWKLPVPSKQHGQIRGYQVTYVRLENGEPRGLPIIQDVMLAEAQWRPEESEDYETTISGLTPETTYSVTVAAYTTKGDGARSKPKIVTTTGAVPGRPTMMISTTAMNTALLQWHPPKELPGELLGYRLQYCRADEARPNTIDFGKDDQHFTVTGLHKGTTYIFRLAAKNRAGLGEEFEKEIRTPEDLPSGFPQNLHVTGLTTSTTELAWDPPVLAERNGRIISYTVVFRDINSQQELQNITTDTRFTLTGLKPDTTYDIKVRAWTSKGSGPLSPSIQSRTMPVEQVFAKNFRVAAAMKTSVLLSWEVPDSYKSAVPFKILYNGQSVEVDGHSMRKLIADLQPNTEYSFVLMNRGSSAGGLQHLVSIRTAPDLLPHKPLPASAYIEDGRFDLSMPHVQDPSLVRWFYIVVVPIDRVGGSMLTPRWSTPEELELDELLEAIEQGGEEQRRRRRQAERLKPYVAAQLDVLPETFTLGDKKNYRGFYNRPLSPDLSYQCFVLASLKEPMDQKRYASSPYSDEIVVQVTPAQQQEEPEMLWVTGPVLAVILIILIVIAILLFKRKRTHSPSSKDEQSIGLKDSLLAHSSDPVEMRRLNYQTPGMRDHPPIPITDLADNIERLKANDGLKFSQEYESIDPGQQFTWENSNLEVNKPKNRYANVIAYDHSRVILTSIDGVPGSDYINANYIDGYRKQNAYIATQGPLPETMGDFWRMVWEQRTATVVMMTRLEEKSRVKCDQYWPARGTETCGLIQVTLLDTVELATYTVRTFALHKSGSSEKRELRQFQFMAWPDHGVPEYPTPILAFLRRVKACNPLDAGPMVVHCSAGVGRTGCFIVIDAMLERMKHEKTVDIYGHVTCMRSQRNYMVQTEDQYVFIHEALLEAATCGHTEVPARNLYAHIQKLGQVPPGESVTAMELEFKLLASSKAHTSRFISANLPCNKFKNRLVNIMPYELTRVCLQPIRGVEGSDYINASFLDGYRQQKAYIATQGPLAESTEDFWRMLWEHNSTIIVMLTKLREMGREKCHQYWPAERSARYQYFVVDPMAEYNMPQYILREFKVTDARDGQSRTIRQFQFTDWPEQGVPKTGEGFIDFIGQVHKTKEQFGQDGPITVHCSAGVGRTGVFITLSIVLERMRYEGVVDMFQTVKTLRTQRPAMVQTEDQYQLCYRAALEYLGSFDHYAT

With `Cc1coc2c1C(=O)C(=O)c1c-2ccc2c1CCCC2(C)C` [TANSHINONE IIA], the results for the IC50 in experiment [1] and in experiment [2] were 2.14 µM and 2.59 µM, respectively.
For the compound `C[C@H]1COC2=C1C(=O)C(=O)c1c2ccc2c1CCCC2(C)C` [CRYPTOTANSHINONE], the IC50 turned out to be 55.7 µM in [3]; 59.4 µM in experiment [4]; 36.9 µM in experiment [5]; 41.4 µM in [6]; 33.5 µM in [7]; 39.5 µM in experiment [1]. The IC50 came to 23.9 µM in [8], 22.5 µM in [2], 17.2 µM in [9] and 45.2 µM in experiment [10].
For `Cc1coc2c1C(=O)C(=O)c1c-2ccc2c(C)cccc12` [TANSHINONE I], the IC50 is 1.97 µM in experiment [1] and 2.57 µM in [2].
As for `Cc1cccc2c3c(ccc12)C1=C(C(=O)C3=O)[C@@H](C)CO1` [DIHYDROTANSHINONE I], the concentration for half-maximal inhibition (IC50) in [1] amounted to 3.67 µM; in [2] it was 3.94 µM.
